HNF4A DNA FP: change in binding of human HNF4A to DNA, primary screen, biochemical, fluorescence polarization, FITC-DNA; Hepatocyte nuclear factor 4-alpha (Homo sapiens), P41235; 1 h; activity change, % at 10 µM; hit rate 0.3% among 360,000; in the data active = activity change above about 30%, passing the limit was not always enough
Target sequence (P41235 whole entry, looked up): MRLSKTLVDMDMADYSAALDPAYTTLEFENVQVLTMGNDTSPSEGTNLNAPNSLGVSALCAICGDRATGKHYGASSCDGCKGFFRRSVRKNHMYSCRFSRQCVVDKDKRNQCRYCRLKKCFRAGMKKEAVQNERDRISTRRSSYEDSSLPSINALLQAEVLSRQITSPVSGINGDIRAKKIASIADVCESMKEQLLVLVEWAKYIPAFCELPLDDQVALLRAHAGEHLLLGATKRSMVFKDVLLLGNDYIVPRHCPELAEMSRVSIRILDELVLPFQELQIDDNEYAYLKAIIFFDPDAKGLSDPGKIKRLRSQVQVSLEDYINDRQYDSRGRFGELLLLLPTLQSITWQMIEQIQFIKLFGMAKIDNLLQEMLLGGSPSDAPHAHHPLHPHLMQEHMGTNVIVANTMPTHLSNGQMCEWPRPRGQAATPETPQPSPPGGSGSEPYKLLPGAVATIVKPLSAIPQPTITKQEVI
NadD block: inhibitors of S. aureus NadD, primary screen, biochemical, colorimetric, uHTS; purified NadD enzyme, colorimetric absorbance read-out; inhibition, % at 20 µM; hit rate 0.78% among 360,000; in the data active = inhibition above about 26%
PP1 inh: PP1-alpha phosphatase inhibitors, primary screen, counter-screen for PP5 inhibitor project, biochemical, fluorescence, OMFP substrate, single point; inhibition, % at 6.7 µM; Serine/threonine-protein phosphatase PP1-alpha catalytic subunit (Homo sapiens), P62136; hit rate 0.9% among 320,000; purified PP1alpha; AID 2235, 2010;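 active = inhibition above the mean inhibition of all tested compounds plus 3 SD, computed separately for each screening campaign, cut at about 15% in these data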
Rpn11 block: Rpn11 (PSMD14) deubiquitinase inhibitors, primary screen, biochemical, fluorescence polarization, uHTS | AID 588493, 2011 | human 26S proteasome, Ub4-pepOG fluorescence polarization; 20S core pre-blocked with epoxomicin | hit rate 0.59% among 360,000 | inhibition, % at 20 µM;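 active = inhibition at 20 µM, scaled to each plate's controls, above about 33%, limit read from the data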
TPT1 inh: Candida albicans TPT1 enzyme inhibitors, primary screen, biochemical, fluorescence polarization; tRNA 2'-phosphotransferase TPT1 (Candida albicans SC5314); recombinant caTPT1, FP RNA substrate dephosphorylation; inhibition, % at 5 µM; hit rate 0.81% among 300,000;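 active = inhibition above the mean of all tested compounds plus 3 SD, set per screening campaign, cut at about 24% in these data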;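 also: plate controls were DMSO alone for no effect and ferristatin control at 100 nM for full effect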
CSN deneddyl inh: inhibitors of CSN-mediated cullin deneddylation, primary screen, biochemical, fluorescence polarization, uHTS; COP9 signalosome complex subunit 5 (Homo sapiens), Q92905; Purified CSN, SCF-Nedd8-OG deneddylation; inhibition, % at 12.5 µM; hit rate 0.38% among 360,000;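 active = pattern-corrected inhibition above about 35%, with an unprinted fluorescence ratio check between 0.5 and 1.5, limit read from the data, passing the limit was not always enough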;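 also: 0% = enzyme with substrate and 100% = substrate without enzyme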
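Material: human Csn5 produced in HEK293T cells; Input: enzyme 0.24 nM; Reagent: SCFSkp2-Nedd8OG substrate at 10 nM final; Dosing: 12.5 µM compound; Incubation: 90 min reaction at room temperature; Detection: fluorescence polarization of the substrate; Evaluation: % inhibition of substrate cleavage by Csn5; Control set: substrate-only high control, full reaction low control.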
The depositor's hits bear a star. An excerpt weighted towards active compounds, which were near 2.7% of everything screened.

Screening C#CCOCCOCCOCCNc1nc(N2CCN(C(=O)CCCCCCCCCCNC(=O)Cn3cc(C[C@@H](C)O)nn3)CC2)nc(N2CCN(C(=O)CCCCCCCCCCNC(=O)[C@H](CCCN=C(N)N)n3cc(C[C@@H](C)CC)nn3)CC2)n1 returned HNF4A DNA FP 160, NadD block 38*, PP1 inh 11, Rpn11 block 84*, TPT1 inh 0 and CSN deneddyl inh 44*.
`COCCN1C(=O)COc2ccccc2C1C(=O)NCc1ccccc1` (centres undefined) gave HNF4A DNA FP -3, NadD block 5 and CSN deneddyl inh -3.
For O=C(COC(=O)c1ccccc1Cc1ccccc1)Nc1ccc(SC(F)F)cc1 the results were HNF4A DNA FP -4, NadD block -1, PP1 inh 16*, Rpn11 block 1, TPT1 inh 7 and CSN deneddyl inh -5.
For O=C(O)CCN1C(=O)/C(=C\c2ccc(-c3nc4ccccc4s3)o2)SC1=S the results were HNF4A DNA FP 45*, NadD block 25, PP1 inh -3, Rpn11 block active, TPT1 inh 41* and CSN deneddyl inh inactive.
For COc1ccccc1C1C(C(=O)c2cc3ccccc3o2)=C(O)C(=O)N1c1cc(C)on1 (centres undefined) the results were HNF4A DNA FP -5, NadD block 12, PP1 inh 20*, Rpn11 block 4, TPT1 inh -6 and CSN deneddyl inh 3.
Screening O=C(NCc1ccc(OC(F)(F)F)cc1)c1cccc2c1C(=O)c1ccc(N3CCCCC3)cc1S2(=O)=O returned HNF4A DNA FP 56, NadD block 20, Rpn11 block 23 and CSN deneddyl inh -72.
`O=C(CN1C(=O)NC2(CCCCC2)C1=O)NCCc1ccccc1` gave HNF4A DNA FP 2, NadD block 5, Rpn11 block -3 and CSN deneddyl inh 0.
`CC(=O)c1ccc(OCc2cc(C(=O)N(C)CCOc3ccc(C)cc3)no2)cc1` gave HNF4A DNA FP 3, NadD block -3, PP1 inh 2, Rpn11 block -7, TPT1 inh -3 and CSN deneddyl inh 5.
Cc1[nH]n(-c2ccccc2)c(=O)c1N=Nc1c(O)cc(S(=O)(=O)N(C)C)c2ccccc12 was read as HNF4A DNA FP 6, NadD block 56*, PP1 inh 4, Rpn11 block 10, TPT1 inh 1 and CSN deneddyl inh 1.
For CCOc1ccc(-c2nn(-c3ccccc3)cc2/C=C2\SC(N)=NC2=O)cc1C the results were HNF4A DNA FP 57*, NadD block 32*, PP1 inh -5, Rpn11 block 36, TPT1 inh -1 and CSN deneddyl inh -3.
Screening COC(=O)C(C)N1C(=O)S/C(=C/c2cc(C)n(-c3ccccn3)c2C)C1=O (centres undefined) returned HNF4A DNA FP -1, NadD block -3, PP1 inh -2, Rpn11 block 4, TPT1 inh -3 and CSN deneddyl inh -1.
Screening O=C1NC[C@H](CC2CCCCC2)N(CCc2cccc3ccccc23)C1=O returned HNF4A DNA FP 13, NadD block 9 and CSN deneddyl inh 60*.
For CCCNC(=O)c1ccc(N2CCC3(CC2)CC(c2cccc(Br)c2)=NO3)c(NC(=O)c2cccc(C)c2)c1 the results were HNF4A DNA FP 3, NadD block 12, PP1 inh 16*, Rpn11 block -3, TPT1 inh -2 and CSN deneddyl inh 3.
`C/C(=N\NC(=O)c1cc2ccccc2cc1O)c1cc2ccccc2o1` gave HNF4A DNA FP 3, NadD block 49*, PP1 inh 7, Rpn11 block 14, TPT1 inh 4 and CSN deneddyl inh 3.
For COc1cccc2c1C(=O)c1c(O)c3c(c(O)c1C2=O)C[C@@](O)(C(=O)CO)C[C@@H]3OC1CC(N)C(O)C(C)O1 (some centres undefined) the results were HNF4A DNA FP -41, NadD block 53*, Rpn11 block -68 and CSN deneddyl inh -73.
For O=C(Nc1cc(Sc2ccccn2)cc([N+](=O)[O-])c1)c1ccc([N+](=O)[O-])cc1 the results were HNF4A DNA FP 2, NadD block 19, PP1 inh 16*, Rpn11 block 0, TPT1 inh -5 and CSN deneddyl inh 3.
`Cc1cccc(/C=N/NC(=O)c2ccc(NC(=O)c3ccc(Cl)cc3)cc2)n1` gave HNF4A DNA FP 1, NadD block 8, PP1 inh 15*, Rpn11 block 6, TPT1 inh 0 and CSN deneddyl inh 9.
Screening CCCn1c2ccccc2c2cnn(CC(=O)N3CCN(C4CCCCC4)CC3)c(=O)c21 returned HNF4A DNA FP 3, NadD block -3, PP1 inh -2, Rpn11 block -3, TPT1 inh -1 and CSN deneddyl inh -1.
CCOC(=O)c1cc(-c2ccc(N3CCOCC3)cc2)nn1-c1ccccc1C(=O)O was read as HNF4A DNA FP -49, NadD block 9, PP1 inh 14, Rpn11 block 60*, TPT1 inh 3 and CSN deneddyl inh 30.
Screening CCN(CC)c1ccc(-c2nn3c(-c4ccccc4OC)nnc3s2)cc1 returned HNF4A DNA FP -1, NadD block -1, PP1 inh 16*, Rpn11 block 12, TPT1 inh 2 and CSN deneddyl inh 1.
For COc1cccc(OC)c1-c1nn2c(-c3cc(-c4ccccc4)n[nH]3)nnc2s1 the results were HNF4A DNA FP 225*, NadD block 52*, PP1 inh 59*, Rpn11 block 22, TPT1 inh 15 and CSN deneddyl inh inactive.
Screening O=c1[nH]c(C2CCN(S(=O)(=O)/C=C/c3ccccc3)CC2)nc2c1nnn2Cc1ccccc1 returned HNF4A DNA FP 1, NadD block 8, PP1 inh 15*, Rpn11 block -6, TPT1 inh 2 and CSN deneddyl inh -3.
For CC(C)c1cccc(-c2ccc3c(c2)S(=O)(=O)c2cccc(C(=O)NCc4ccccc4Cl)c2C3=O)c1 the results were HNF4A DNA FP 2, NadD block 34*, Rpn11 block 8 and CSN deneddyl inh 2.
Cc1cc(C(=O)N2CCCC(N3CCN(c4ccccc4C)CC3)C2)no1 (centres undefined) was read as HNF4A DNA FP -2, NadD block -2, Rpn11 block 0 and CSN deneddyl inh -2.
